From BindingDB's records for doi:10.1021/acsmedchemlett.8b00442 (University of Helsinki, 2018) come the findings set out here.

Each structure is given as a SMILES string.

For the assay, the target named is T1, Phosphatidylserine lipase ABHD16A (Homo sapiens, UniProt O95870).
T1 sequence (O95870 whole entry): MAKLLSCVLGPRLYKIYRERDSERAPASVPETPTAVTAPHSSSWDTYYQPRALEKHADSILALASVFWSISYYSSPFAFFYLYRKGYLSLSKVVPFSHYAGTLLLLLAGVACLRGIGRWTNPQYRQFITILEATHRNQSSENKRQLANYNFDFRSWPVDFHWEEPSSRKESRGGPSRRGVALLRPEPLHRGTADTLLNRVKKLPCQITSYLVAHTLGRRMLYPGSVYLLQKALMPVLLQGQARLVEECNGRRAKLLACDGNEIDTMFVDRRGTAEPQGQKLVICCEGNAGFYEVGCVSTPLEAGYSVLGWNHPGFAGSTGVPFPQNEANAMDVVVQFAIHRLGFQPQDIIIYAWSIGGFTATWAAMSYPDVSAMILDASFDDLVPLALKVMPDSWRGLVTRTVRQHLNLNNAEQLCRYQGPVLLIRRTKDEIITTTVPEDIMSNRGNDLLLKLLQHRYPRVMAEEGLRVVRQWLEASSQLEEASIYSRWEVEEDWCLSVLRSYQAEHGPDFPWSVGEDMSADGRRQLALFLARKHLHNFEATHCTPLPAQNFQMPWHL
Description: Inhibition of ABHD16A (unknown origin). In a few lines:
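Lysates of HEK293 cells transiently overexpressing human ABHD16A were pretreated for 30 min with DMSO (control) or inhibitor. 1-LG substrate (25 µM final) was then added, and liberated glycerol was measured. Screening was at 10 µM as % control activity (n=2-3). Dose-response used 0.1-100 µM, duplicate wells from two independent experiments, giving IC50.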

On to `COc1nn(-c2ccc(F)cc2)c(=O)o1`, for which the IC50 was determined as 32 nM.

One may read the IC50 as the midpoint of a concentration-inhibition curve. A high value points to a need for much substance.
